# Compound activity: PubChem BioAssay, several laboratories
# RAM network inh: inhibitors of the yeast RAM network | S. cerevisiae dse1pr::URA3 reporter, 5-FOA growth OD615, 2 d; analog-sensitive cbk1-as2 kinase mutant strain | inhibition, % at 50 µM | actives 1.8% (n = 190,000);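 active means inhibition above a set limit, 3 SD over mean compound inhibition, cut at about 8.4% in these data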;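 further: 0% = DMSO-only wells with no growth and 100% = 10 µM 1-NA-PP1 full growth; inhibition rescues growth on 5-FOA so higher OD means more RAM inhibition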
# Phagocytosis inh: inhibitors of macrophage phagocytosis; actives 0.07% (n = 110,000); inhibition, % at 5 µM; J774A.1 macrophage IgG-bead phagocytosis, imaging;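 active means inhibition above the mean of the plate negative controls plus 5 SD, cut at about 13% in these data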;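 further: phagocytic index as fraction of beads internalized from green versus red external bead signal; plate controls were DMSO negative control for no effect and cytochalasin-D positive control for full effect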
# Yeast life ext: extends the lifespan of yeast; inhibition of the nicotinamide effect, % at 10 µM; S. cerevisiae growth with nicotinamide, OD615; deaD strain in restrictive glucose medium; actives 0.68% (n = 130,000);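 active means inhibition above a set limit, placed 3 SD over the median of all compounds, cut at about 26% in these data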;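 further: 0% = nicotinamide-treated wells and 100% = cells grown without nicotinamide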
#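 Buffer or medium: CSMM-D glucose medium, restrictive; test system: modified budding yeast, DeaD strain; compound: single dose 10 µM compound, 0.25% DMSO; schedule: culture preincubation 4 h, compound exposure 48 h, both 30 °C; detection: optical density (absorbance) at 615 nm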
# Yeast growth inh: yeast BB579 growth reduction in restrictive medium. S. cerevisiae BB579 growth, OD615, 48 h. inhibition, % at 10 µM. AID 804. actives 0.51% (n = 140,000);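 active means inhibition above a set limit, 3 SD over the mean compound inhibition, cut at about 44% in these data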
#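 System: DeaD yeast strain BB579; buffer or medium: CSMM-D dextrose restrictive medium; technique: OD at 615 nm; schedule: 4 h cell preincubation, 48 h compound exposure, 30 °C humidified; doses: single 10 µM dose; controls: amphotericin B 10 µg/mL, positive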
# RAM 5-FOA: RAM network inhibition, efflux-deficient strain | shares compounds with RAM network inh | S. cerevisiae efflux-deficient reporter strain, 5-FOA growth OD615, 2 days | max inhibition, % | 1,200 tested, under 10 active; call rule not given here;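 further: plate controls were vehicle for no effect and reference inhibitor for full effect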
# * hit, by the source's call; · = no result given. A selection: hits, their analogues and other compounds. The true share with any hit is near 2.7%.
SMILES,RAM network inh,Phagocytosis inh,Yeast life ext,Yeast growth inh,RAM 5-FOA
Cc1cc(NC(=O)COC(=O)C(Nc2ccc(C(F)(F)F)cc2Cl)C(C)C)no1 (configuration not stated),13*,0,-4,-34,6
O=C(CSCc1ccc(Br)cc1)N1CCCC1,0,·,·,·,·
CCCCN1C(=O)/C(=C/C=C2/CC(C)(C)CN2C)SC1=S,12*,-4,-1,-47,2
CCn1c(=NC(=O)c2cccc(N3C(=O)CCC3=O)c2)sc2c(OC)ccc(OC)c21,11*,·,·,·,3
Cn1c(Sc2ccccc2Cl)c(C=O)c2ccccc21,8,-4,-5,-17,·
CCNc1nc(NC(C)(C)C)nc(SCC(N)=O)n1,-1,·,·,·,·
CCOc1ccccc1NC(=O)/C=C/c1ccccc1[N+](=O)[O-],5,·,-3,-8,·
CCN(CC)C(=O)CSc1nc2cc3c(cc2c(=O)n1CCCCCC(=O)NCc1ccc(OC)cc1)OCO3,14*,·,·,·,4
CCOC(=O)C1CCN(C(=O)CSc2nccc(C)n2)CC1,0,·,·,·,·
CCOc1cc(/C=N/NC(=O)C(=O)NCCCOC(C)C)cc(Br)c1O,1,-4,15,-39,·
CCC/C=C(\CCC)C(NS(=O)(=O)c1cccc2cccnc12)c1ccc(C(=O)OC)cc1 (configuration not stated),13*,·,7,-20,4
COc1ccc(NC(=O)c2sccc2SCc2cccc(C(F)(F)F)c2)cc1,16*,1,-12,-36,4
Cc1ccc2c(c1)c1c3n2CCCNC3CCC1 (configuration not stated),2,-1,5,-1,·
CCCCNC(=O)CC(=O)Nc1ccccc1C(=O)O,0,-3,-13,-32,·
O=C(Nc1nc2ccccc2n1CCN1CCOCC1)c1cn(-c2ccccc2)nc1-c1ccccc1,18*,1,173*,-61,3
Cc1ccc(C(=O)NCCSCc2ccc(Cl)cc2Cl)cc1[N+](=O)[O-],14*,0,2,-39,1
Cc1cc(C(=O)CCl)c(C)n1CCc1ccc(Cl)cc1,13*,·,·,·,5
COCCNC(=O)c1c(N)n(-c2ccccc2)c2nc3ccccc3nc12,15*,-1,-3,-25,3
O=C(NCCn1cc(SCc2ccc(F)cc2)c2ccccc21)c1ccccc1F,13*,·,7,-32,4
C=CCN1C(=O)/C(=C\c2cc(Br)c(OCc3ccccn3)c(OC)c2)SC1=S,19*,·,·,·,2
CCNC(=S)N(CCc1c(C)[nH]c2ccc(C)cc12)Cc1cccs1,5,·,·,·,·
O=C(O)C(=O)/C(=C\c1ccccc1)c1ccc2ccccc2n1,3,-1,-3,-22,·
CCCCSC1=N/C(=C/c2ccsc2)C(=O)N1c1ccccc1,16*,-12,0,-15,3
FC(F)Sc1ccc(NC(=S)NC(c2ccccc2)c2ccccc2)cc1,19*,·,·,·,4
COC(=O)c1ccc(CSc2nc3ccc(C)cc3[nH]2)o1,1,0,-18,-44,·
SMILES,RAM network inh,Phagocytosis inh,Yeast life ext,Yeast growth inh,RAM 5-FOA
CCn1cc(C(=O)OCC(=O)c2ccccc2)c(=O)c2ccc(C)nc21,18*,·,·,·,2
CCCCOc1ccc(C(=O)N/C(=C\c2cccc([N+](=O)[O-])c2)C(=O)OCc2ccco2)cc1,11*,-10,9,-34,2
O=C(c1cccs1)n1nc(-c2ccc(Cl)cc2)nc1NCc1ccco1,13*,·,-3,-37,3
Cc1cccn2c(=O)c(C=Nc3ccc(Cl)cc3)c(NCCO)nc12,2,·,3,-22,·
CSc1ccc(/C=C/C(=O)c2ccc(NC(=O)Cc3ccccc3)cc2)cc1,14*,·,-20,-70,6
CN(C)c1ccc(NC(=O)CSCc2nc3c(nnn3Cc3ccc(F)cc3)c(=O)[nH]2)cc1,2,-5,-3,-77,·
CCCNC(=S)NCc1ccc(Cl)cc1,0,-10,5,-36,·
O=C1S/C(=C/c2ccccc2F)C(=O)N1CCN=C1NS(=O)(=O)c2ccccc21,4,-6,-2,-5,·
CCCc1cc(C(=O)OC)c(NC(=O)c2cc(C)on2)s1,12*,·,·,-23,2
COc1ccc(N(CC(=O)NCc2ccc(C)cc2)S(=O)(=O)c2c(C)nn(C)c2C)cc1,15*,0,1,-29,3
COc1ccc(S(=O)(=O)Nc2cccc(S(=O)(=O)N3CCCCCC3)c2)cc1,14*,1,6,-29,5
COc1ccc(C(=O)/C=C/c2ccc(O)cc2)cc1,-1,·,·,·,·
COc1cccc(C(=O)C2CN(c3ccccc3)CC2c2ccc(Cl)cc2)c1 (configuration not stated),15*,·,5,-29,6
C=C(C)CNC(=S)Nc1cccc(S(=O)(=O)NC2=NCCC2)c1,0,·,·,·,·
CCC(Sc1nc2cc(OC)c(OC)cc2c(=O)n1CCc1ccc(OC)c(OC)c1)C(=O)NCCOC (configuration not stated),4,·,·,·,·
C=CCN1C(=O)C(Cc2cccc(C)c2)SC1=Nc1ccc(C(=O)O)cc1 (configuration not stated),15*,1,-1,-54,1
CCOc1ccc(NC(=O)COC(=O)c2cccnc2)cc1,1,-2,-5,-63,·
Cc1ccc(SCCNC(=S)Nc2ccccc2)cc1,1,1,-14,-40,·
COc1ccc(CCN(Cc2cccs2)S(=O)(=O)c2ccc(C(=O)O)cc2)cc1OC,13*,·,·,·,2
O=C(Nc1ccc2nc(SCc3ccc(Cl)cc3)sc2c1)c1ccccc1C(=O)N1CCOCC1,6,·,-12,-18,·
COCCn1c(C)cc(C(=O)COc2ncnc3ccc(Br)cc23)c1C,3,·,·,·,·
O=C(CNC(=S)N(Cc1ccccc1)Cc1ccccc1F)NCCc1ccc(Cl)cc1,36*,·,·,·,3
O=C(OCc1nnc(-c2ccccc2)o1)C1CC(=O)N(Cc2ccco2)C1 (configuration not stated),4,·,·,·,·
CSC1=N/C(=C\c2cccnc2)C(=O)N1c1ccccc1,-1,·,-8,-25,·
CCCCCCOC(=O)C[N+](C)(C)CCOC1CC2CCC1(C)C2(C)C (configuration not stated),-1,0,-14,8,·
COc1ccc(N(C)C(=S)Oc2ccc(C(=O)Nc3ccccc3)cc2)cc1,3,-2,-9,-60,·
O=S(=O)(NCCSCc1ccc(Cl)cc1Cl)c1ccc2c(c1)OCCO2,12*,2,1,-43,3
COc1cccc(NC(=S)N/N=C2/CCCCc3ccccc32)c1,6,-1,-5,23,·
COc1ccc(C(=O)/C=C/Nc2ccc(S(=O)(=O)Nc3nc(C)cc(C)n3)cc2)cc1OC,4,-9,9,6,·
